The nature of series [1]: Inhibition of butter milk xanthine oxidase (unknown origin) assessed as initial velocity of uric acid formation pre-incubated for 3 mins by spectrophotometry analysis. An outline of the steps: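 Buttermilk xanthine oxidase diluted to 0.05 U/mL in 50 mM phosphate buffer. Compounds at several concentrations were added in phosphate buffer containing 10% DMSO and pre-incubated 3 min at room temperature. The reaction was started with xanthine solution (200 µM as added). Uric acid formation was read at 293 nm, with the linear rate over 5 min taken as initial velocity. % inhibition was calculated against the no-inhibitor rate, and IC50 derived.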

Series [2] is described as follows: Half life in rat liver microsomes. The class given is ADME.
A short description of series [3]: Cmax in Sprague-Dawley rat at 10 mg/kg, po. The class given is ADME, organism-based. Also on record: dose 10 mg/kg, route oral. The conditions noted are these: in vivo. An outline of the steps: (§1)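 Single oral dose of 10 mg/kg given to SD rats. Plasma Cmax, Tmax, AUC0–last, AUC0–infinity and t1/2 were determined, n = 3.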
Series [4] has as its system Rattus norvegicus. As to the kind of experiment: Inhibition of oxonic acid-induced high uric acid level in Sprague-Dawley rat plasma at 10 mg/kg, po after 1 hr. In kind it is functional. Summed up: (§2)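 Hyperuricemia was induced in male SD rats (about 200 g) with potassium oxonate 300 mg/kg i.p., suspended in 0.8% carboxymethylcellulose. One hour later compounds were dosed orally in PEG400:ethanol (2:1), and blood was taken 1 h post-dose for plasma uric acid. Inhibition was scaled with the normal group as 100% and the oxonate control as 0%. Statistics used ANOVA with Dunnett's post-test.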

Series [5] can be described thus: AUC (0 to last) in Sprague-Dawley rat at 10 mg/kg, po. The class given is ADME, organism-based. Also on record: dose 10 mg/kg, route oral, time 0 - last. As to conditions: in vivo. Summed up: as §1
The nature of series [6]: AUC (0 to infinity) in Sprague-Dawley rat at 10 mg/kg, po. The class given is ADME, organism-based. Also on record: dose 10 mg/kg, route oral, time infinity. As to conditions: in vivo. An outline of the steps: as §1
Series [7] in a line: Tmax in Sprague-Dawley rat at 10 mg/kg, po. The class given is ADME, organism-based. The conditions noted are these: in vivo. An outline of the steps: as §1
Series [8] can be described thus: Half life in Sprague-Dawley rat at 10 mg/kg, po. The class given is ADME, organism-based. The conditions noted are these: in vivo. Summed up:
as §1

Series [9] is described as follows: Plasma concentration in Sprague-Dawley rat at 10 mg/kg, po after 1 hr. The class given is ADME, organism-based. Summed up:
as §2

From ChEMBL document CHEMBL3751738, “Structure-based design and biological evaluation of novel 2-(indol-2-yl) thiazole derivatives as xanthine oxidase inhibitors” (Bioorg Med Chem Lett, 2016) come the findings set out here.

As to `Cc1nc(-c2cc3cc(NC4CCCC4)cc(C#N)c3[nH]2)sc1C(=O)O`, in [1], the IC50 is 9.4 nM. The half-life in series [2] turned out to be 2.96 h. Besides, the Cmax in series [3] was 300 ng/mL.
Consider `Cc1nc(-c2cc3cc(OC(C)C)cc([N+](=O)[O-])c3[nH]2)sc1C(=O)O`, for which the IC50 in series [1] was found to be 5.1 nM. In addition, the values for the half-life in series [2] and in series [8] were 4.13 h and 3.45 h, respectively. Also, the inhibition in vivo at 10 mg/kg in [4] is 43%. In series [3], this compound yielded a Cmax of 4940 ng/mL. The compound further displayed an AUC(0-t) in series [5] of 8230 ng·h/mL. Further, the AUC(0-inf) in series [6] amounted to 13100 ng·h/mL. Also, the Tmax in series [7] worked out at 0.42 h.
In the case of `Cc1nc(-c2cc3cc(OCc4ccccc4)ccc3[nH]2)sc1C(=O)O`, the IC50 in series [1] stood at 522 nM.
On to `Cc1nc(-c2cc3cc(Oc4ccccc4)cc([N+](=O)[O-])c3[nH]2)sc1C(=O)O`, for which, in series [1], the IC50 was 15.9 nM. This compound returned a half-life in [2] of 4.03 h. Further, the inhibition in vivo at 10 mg/kg in series [4] came out at 7.1%. This compound also yielded a Cmax in [3] of 3200 ng/mL.
Take `Cc1nc(-c2cc3cc(CNS(C)(=O)=O)cc([N+](=O)[O-])c3[nH]2)sc1C(=O)O`: the IC50 in series [1] was 3.6 nM. This compound also showed a half-life in series [2] of 14.6 h. The same compound showed an inhibition in vivo at 10 mg/kg in series [4] of 0%. The concentration at 1 h in series [9] came out at 17 ng/mL.
On to `Cc1nc(-c2cc3cc(Oc4ccccc4)cc(Cl)c3[nH]2)sc1C(=O)O`, for which the IC50 in [1] was 14.3 nM. The compound further yielded a half-life in series [2] of 4.69 h.
With `Cc1nc(-c2cc3cc(Oc4ccccc4)cc(C#N)c3[nH]2)sc1C(=O)O`, in [1], the IC50 was found to be 8.9 nM. Further, the half-life in [2] was 3.67 h.
On the same counts, the results for `Cc1nc(-c2cc3cc(Oc4ccccc4)cc(Br)c3[nH]2)sc1C(=O)O` are 17 nM and 1.52 h.
Turning to `Cc1nc(-c2cc3cc(NCc4ccccc4)cc(C#N)c3[nH]2)sc1C(=O)O`, the IC50 in series [1] turned out to be 9.3 nM. In addition, in series [2], the half-life turned out to be 1.5 h.
In the case of `Cc1nc(-c2cc3cc(N4CCCCC4)cc(C#N)c3[nH]2)sc1C(=O)O`, the IC50 in [1] came to 6.9 nM. In [2], this compound yielded a half-life of 2.51 h. The compound also showed a Cmax in series [3] of 740 ng/mL.
As to `COc1cc([N+](=O)[O-])c2[nH]c(-c3nc(C)c(C(=O)O)s3)cc2c1`, the IC50 in series [1] came out at 7 nM. In addition, the half-life in series [2] amounted to 0.402 h. The compound also gave an inhibition in vivo at 10 mg/kg in series [4] of 4%. Moreover, the concentration at 1 h in series [9] amounted to 100 ng/mL.
Regarding `Cc1nc(-c2cc3cc(N)cc(C#N)c3[nH]2)sc1C(=O)O`, the concentration for half-maximal inhibition (IC50) in [1] is 31.8 nM.
Regarding `Cc1nc(-c2cc3cc(OC4CCCC4)cc(C#N)c3[nH]2)sc1C(=O)O`, the IC50 in series [1] was 5.7 nM. Also, in series [2], the half-life was 2.07 h. 10 mg/kg produced 2.3% inhibition in vivo in [4]. In [3], this compound showed a Cmax of 720 ng/mL.
In the case of `Cc1nc(-c2cc3cc(Oc4ccccc4)ccc3[nH]2)sc1C(=O)O`, the IC50 in series [1] worked out at 233 nM. Further, the half-life in [2] is 1.94 h.
On the same counts, the results for `Cc1nc(-c2cc3cc(OCC(C)C)ccc3[nH]2)sc1C(=O)O` are 209 nM and 1.61 h.
Turning to `N#Cc1cc(-c2n[nH]c(-c3ccncc3)n2)ccn1` [TOPIROXOSTAT], the IC50 in series [1] was 5.3 nM.
As for `Oc1ncnc2[nH]ncc12` [ALLOPURINOL], the IC50 in [1] came to 3740 nM.
Take `COc1ccc2cc(-c3nc(C)c(C(=O)O)s3)[nH]c2c1`: the IC50 in [1] amounted to 2200 nM.
Take `Cc1nc(-c2ccc(OCC(C)C)c(C#N)c2)sc1C(=O)O` [FEBUXOSTAT]: in series [1], the IC50 stood at 3.1 nM. Besides, at 10 mg/kg the inhibition in vivo in series [4] was 60%.
As for `Cc1nc(-c2cc3cc(OC(C)C)cc(C#N)c3[nH]2)sc1C(=O)O`, the IC50 in series [1] turned out to be 6.1 nM. The same compound gave a half-life in series [2] of 2.17 h. The compound also had an inhibition in vivo at 10 mg/kg in series [4] of 19%. The compound also returned a Cmax in [3] of 3750 ng/mL.
With `COc1ccc2[nH]c(-c3nc(C)c(C(=O)O)s3)cc2c1`, the half-maximal inhibitory concentration (IC50) in series [1] stood at 792 nM.
`Cc1nc(-c2cc3ccc(OCC(C)C)cc3[nH]2)sc1C(=O)O`: the IC50 in [1] came out at 481 nM.
